Assays:
[1] = tested on: Trypanosoma brucei brucei; experiment: Antitrypanosomal activity against bloodstream form of wild type Trypanosoma brucei brucei S427 trypomastigotes incubated for 48 hrs by resazurin dye based fluorescence assay; assay type: functional, organism-based; settings: S427, 48 h
In short: (§1)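 Bloodstream T. b. brucei in complete HMI-9 at 37 °C, 5% CO2, 2 × 10⁵ cells/mL, exposed to doubling dilutions of compound for 48 h. Resazurin was then added and cells were incubated a further 24 h. Fluorescence was read at ex 544/em 590 nm with a drug-free control and pentamidine as positive control. EC50 came from a variable-slope sigmoidal fit, at least 3 independent experiments.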

[2] = tested on: Trypanosoma brucei brucei; experiment: Antitrypanosomal activity against drug resistant Trypanosoma brucei B48 incubated for 48 hrs by resazurin dye based fluorescence assay; assay type: functional, organism-based; settings: B48, 48 h; in short: as §1
[3] = Resistance factor, ratio of EC50 for antitrypanosomal activity against drug resistant Trypanosoma brucei B48 to EC50 for antitrypanosomal activity against bloodstream form of wild type Trypanosoma brucei brucei S427 trypomastigotes; assay type: functional
In short: (§2)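 The assay used bloodstream forms in HMI-9 at 37 °C, 5% CO2, 2 × 10⁵ cells/mL, read at ex 544/em 590 nm. EC50 came from a variable-slope sigmoidal fit, at least 3 experiments.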

[4] = tested on: Trypanosoma brucei brucei; experiment: Antitrypanosomal activity against bloodstream form of Trypanosoma brucei brucei AQP1-3 KO trypomastigotes incubated for 48 hrs by resazurin dye based fluorescence assay; assay type: functional, organism-based; in short: as §1
[5] = Resistance factor, ratio of EC50 for Antitrypanosomal activity against bloodstream form of Trypanosoma brucei brucei AQP1-3 KO trypomastigotes to EC50 for antitrypanosomal activity against bloodstream form of wild type Trypanosoma brucei brucei S427 trypomastigotes; assay type: functional; in short: as §2
[6] = Cytotoxicity against HEK293T cells assessed as reduction in cell viability […] by resazurin dye based fluorescence assay; design: species or system HEK-293T; settings: human
[7] = Selectivity index, ratio of CC50 cytotoxicity against HEK293T cells to EC50 for antitrypanosomal activity against bloodstream form of wild type Trypanosoma brucei brucei S427 trypomastigotes; assay type: toxicity, cell-based; settings: human; read-out: Ratio CC50/EC50
In short: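 SI = CC50 on HEK 293T divided by EC50 on WT s427. For HEK 293T, cells adhered 24 h, were exposed 30 h, then given resazurin for 24 h (ex 530/em 590). For trypanosomes, cells were exposed 48 h, then given resazurin for 24 h (ex 544/em 590). Both values came from dose-response fits.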

[8] = biological target: Alternative oxidase, mitochondrial (Trypanosoma brucei brucei, UniProt Q26710); experiment: Inhibition of recombinant Trypanosoma brucei brucei alternative oxidase using ubiquinol as substrate preincubated for 2 mins followed by substrate addition by UV-Vis spectrophotometry
In short: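 Recombinant ΔMTS-TAO was preincubated for 2 min with varying inhibitor amounts at 25 °C in 50 mM Tris-HCl pH 7.4 with 0.05% octaethylene glycol monododecyl ether. The reaction was started with ubiquinol, and its oxidation was followed at 278 nm for 2 min. DMSO served as negative control and ascofuranone/SHAM as positive controls. IC50 came from residual activity versus inhibitor concentration.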

[9] = Drug uptake in bloodstream form of wild type Trypanosoma brucei brucei S427 trypomastigotes assessed as increase in fluorescent signal at 0.2 uM measured by fluorimeter; assay type: ADME
In short: (§3)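 Mid-log bloodstream 427WT or aqp1-3 null cells were washed and resuspended at 10⁸ cells/mL in assay buffer. Fluorescence was read continuously at 37 °C, 5% CO2 (ex 544/em 620). After a background period, compound was added at the stated final concentration. Each trace averages 3 replicate wells on one plate.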

[10] = Drug uptake in bloodstream form of Trypanosoma brucei brucei AQP1-3 KO trypomastigotes at 0.2 to 2 uM measured after 1 hr by fluorimeter; assay type: ADME; settings: dose 0.2-2 µM; in short: as §3
[11] = Drug localization in mitochondria of mouse MC3T3-E1 cells at 0.6 uM incubated for 30 mins by MTDR staining based single-photon excitation fluorescence analysis; assay type: ADME; settings: mc3t3-e1, 0.5 h
In short: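 MC3T3-E1 preosteoblasts were grown in αMEM with 10% FBS, glutamine and pen/strep, then seeded at 25,000 cells/well on glass-bottom slides. Cells were preincubated with compound for 30 min at 37 °C, then given MitoTracker Deep Red (16 nM final) for 30 min. Confocal imaging used alternating excitation: 561 nm with detection at 580–630 nm, and 640 nm with detection at 650–720 nm.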

[12] = Drug localization in mitochondria of mouse MC3T3-E1 cells incubated for 30 mins by […] based two-photon excitation microscopy analysis; assay type: ADME; settings: mc3t3-e1, 0.5 h
[13] = Drug localization in rat liver mitochondria; assay type: ADME
In short: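 Rat liver was homogenised in 20 mM HEPES/250 mM sucrose, pH 7.4. After 800×g spins, mitochondria were enriched at 9000×g. Probe at 3 × 10⁻⁷ M was incubated with the mitochondrial suspension for 20 min at room temperature, then spun at 10,000×g for 10 min. Supernatant emission (ex 470 and 540 nm) was compared with probe in buffer alone to estimate the fraction partitioned into mitochondria.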

[14] = Drug localization in mitochondria of Trypanosoma brucei brucei at 40 uM incubated for 60 mins by MTG dye based confocal microscopy analysis; assay type: ADME; settings: 1 h
In short: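 Bloodstream T. b. brucei at 2 × 10⁶ cells/mL were given compound in complete HMI-9 for 1 h at 37 °C, 5% CO2. MitoTracker Green (100 nM final) was added for 10 min. Cells were then pelleted, PBS-washed and stained with Hoechst 33342 for 10 min in the dark. They were immobilised in PBS-primed CyGEL and imaged for overlap with MTG.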

Alternative oxidase, mitochondrial, sequence (Q26710 whole entry): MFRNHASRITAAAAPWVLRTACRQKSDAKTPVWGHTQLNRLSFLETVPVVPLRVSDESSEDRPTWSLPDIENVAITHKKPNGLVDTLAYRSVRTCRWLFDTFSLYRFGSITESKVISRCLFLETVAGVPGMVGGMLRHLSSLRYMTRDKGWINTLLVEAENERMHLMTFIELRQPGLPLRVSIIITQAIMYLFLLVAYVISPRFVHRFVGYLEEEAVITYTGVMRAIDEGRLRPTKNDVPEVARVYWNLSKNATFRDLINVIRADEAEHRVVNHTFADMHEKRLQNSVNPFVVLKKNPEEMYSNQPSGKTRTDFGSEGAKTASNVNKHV

Row | Compound | EC50 [1] [nM] | EC50 [2] [nM] | Ratio EC50 [3] | EC50 [4] [nM] | Ratio EC50 [5] | CC50 [6] [nM] | selectivity ratio [7] | IC50 [8] [nM] | Drug uptake [9] | Drug uptake [10] | Drug uptake [11] | Drug uptake [12] | Drug uptake [13] [%] | Drug uptake [14]
1 | COC(=O)c1c(C)cc(OCCCCCCCCCCCCCC[n+]2ccc(/C=C/c3cc4c5c(c3O)CCCN5CCC4)cc2)cc1O | 540 | 590 | 1.1 | 440 | 0.81 | 23600 | 43.6 | 42 | – | – | – | – | – | –
2 | Oc1c(/C=C/c2cc[n+](CCCCCCCCCCCCCCBr)cc2)cc2c3c1CCCN3CCC2.[Br-] | 430 | 490 | 1.16 | 340 | 0.79 | 26700 | 62.6 | > 5000 | Not Active | Not Active | – | – | – | –
3 | Cc1cc[n+](CCCCCCCCCCCCCCOc2cc(C)c(C(=O)O)c(O)c2)cc1 | – | – | – | 16600 | 0.84 | > 20000 | > 10 | 1800 | – | – | – | – | – | –
4 | Cc1cc(O)cc(OCCCCCCCCCCCCCC[n+]2ccc(/C=C/c3cc4c5c(c3O)CCCN5CCC4)cc2)c1.[Br-] | 500 | 630 | 1.25 | 430 | 0.85 | 22200 | 44.1 | 145 | – | – | Active | – | – | –
5 | N=C(N)c1ccc(OCCCCCOc2ccc(C(=N)N)cc2)cc1 [PENTAMIDINE] | 4.9 | 500 | 102 | 34 | 6.9 | – | – | – | – | – | – | – | – | –
6 | Cc1cc[n+](CCCCCCCCCCCCCCOC(=O)c2c(C)cc(O)cc2O)cc1 | 55 | 60 | 1.04 | – | – | 760 | 13.8 | > 5000 | – | – | – | – | – | –
7 | Cc1cc[n+](CCCCCCCCCCCCCCOC(=O)c2c(O)cc(O)c(Cl)c2C)cc1 | 240 | 220 | 1.53 | 190 | 0.8 | 43700 | 182 | 720 | – | – | – | – | – | –
8 | Cc1cc(O)cc(O)c1C(=O)OCCCCCCCCCCCCCC[n+]1ccc(/C=C/c2cc3c4c(c2O)CCCN4CCC3)cc1.[Br-] | 1010 | 1190 | 1.17 | 1050 | 1.03 | > 100000 | > 100 | 360 | – | – | Active | Active | 66 | Active
9 | Cc1cc[n+](CCCCCCCCCCCCCCOC(=O)c2c(C)c(Cl)c(O)c(Cl)c2O)cc1 | 2550 | 2640 | 1.03 | – | – | 4400 | 1.7 | 910 | – | – | – | – | – | –
10 | Cc1c(Cl)c(O)cc(O)c1C(=O)OCCCCCCCCCCCCCCBr | 6840 | 10100 | 1.48 | 13100 | 1.91 | 55900 | 8.2 | 750 | – | – | – | – | – | –

Source: ChEMBL document CHEMBL4837204, “Synthesis, biological, and photophysical studies of molecular rotor-based fluorescent inhibitors of the trypanosome alternative oxidase” (Eur J Med Chem, 2021)
